Results reported in ChEMBL document CHEMBL2440113, “Synthesis, radiofluorination, and in vivo evaluation of novel fluorinated and iodinated radiotracers for PET imaging and targeted radionuclide therapy of melanoma” (J Med Chem, 2013).

Tests used:
Details in all cases: in vivo
Muscle tissue = test: Biodistribution in muscle of C57BL/6J mouse harboring mouse B16-Bl6 cells at 8 to 12 MBq, iv after 1 hr by PET analysis; assay type: ADME, organism-based
Method in brief: (§1)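 C57BL/6J mice were inoculated s.c. on the right shoulder with 3x10⁵ B16Bl6 cells in PBS under isoflurane, and imaged at day 10 or 14 (tumor volume 431.8 ± 154.3 mm³). The ¹⁸F tracer was given i.v. via tail vein, 8-12 MBq (methods: 9-12 MBq/0.15 mL). Under ketamine/xylazine i.p., a 25-min whole-body static PET scan ran at 1 h. ROI %ID/g = counts/g/min ÷ injected dose. n=2-8; mean ± SD.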

Bone = test: Biodistribution in bone of C57BL/6J mouse harboring mouse B16-Bl6 cells at 8 to 12 MBq, iv after 1 hr by PET analysis; assay type: ADME, organism-based, Bone element; method in brief: as §1
[1] = Ratio of drug level in tumor to muscle in C57BL/6J mouse harboring mouse B16-Bl6 cells at 8 to 12 MBq, iv after 1 hr by PET analysis; assay type: ADME, organism-based
Method in brief: (§2)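 Static whole-body PET at 1 h after tail-vein injection of [18F]tracer (9-12 MBq/0.15 mL) in C57BL/6J mice carrying subcutaneous B16Bl6 shoulder tumours (3x10⁵ cells), imaged day 10 or 14. Mice under ketamine/xylazine ip. 25 min acquisition, OSEM reconstruction. ROI % ID/g = counts/g/min ÷ injected dose; ratios = tumour % ID/g ÷ organ % ID/g. n=2-8; mean ± SD.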

Mus musculus [2] = test: Biodistribution in eye of C57BL/6J mouse harboring mouse B16-Bl6 cells at 8 to 12 MBq, iv after 1 hr by PET analysis; assay type: ADME, organism-based; method in brief: as §1
Mus musculus [3] = test: Biodistribution in tumor of C57BL/6J mouse harboring mouse B16-Bl6 cells at 8 to 12 MBq, iv after 1 hr by PET analysis; assay type: ADME, organism-based, Neoplasm; method in brief: as §2
[4] = Ratio of drug level in tumor to bone in C57BL/6J mouse harboring mouse B16-Bl6 cells at 8 to 12 MBq, iv after 1 hr by PET analysis; assay type: ADME, organism-based; method in brief: as §2

Row | Drug uptake (Muscle tissue) [% ID/g] | Drug uptake (Bone) [% ID/g] | Ratio [1] | Drug uptake (Mus musculus [2]) [% ID/g] | Drug uptake (Mus musculus [3]) [% ID/g] | Ratio [4] | Structure (SMILES)
1 | 0.82 | 2.77 | 5.07 | 2.7 | 4.16 | 1.46 | CCN(CC#CC[18F])CCNC(=O)c1cnc2cc(I)ccc2n1
2 | 0.83 | 3.39 | 8.27 | 9.49 | 6.74 | 1.99 | CCN(C/C=C/C[18F])CCNC(=O)c1cnc2cc(I)ccc2n1
3 | 1.02 | 1.31 | 1.95 | 1.4 | 2.02 | 1.31 | CCN(CC[18F])CCNC(=O)c1cnc2cc(I)ccc2n1
4 | 0.9 | 7.05 | 11.86 | 10.46 | 10.56 | 1.5 | CCN(CCC[18F])CCNC(=O)c1cnc2cc(I)ccc2n1
